# In ChEMBL document CHEMBL1158122, “Anti-inflammatory, anti-tumor-promoting, and cytotoxic activities of constituents of marigold (Calendula officinalis) flowers” (J Nat Prod, 2006):
# Experiments:
# Raji [1] = assay: Inhibition of TPA-induced EBV-early antigen activation in human Raji cells at 1000 molar ratio relative to TPA; format: cell-based; parameters: scale not given: the % may be the effect or the level left; conditions: human gammaherpesvirus 4
# UACC-257 = assay: Cytotoxicity against human UACC-257 cells after 48 hrs by SRB assay; format: functional; conditions: UACC-257, 48 h
# In short: (§1)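 Tested in the NCI panel of 60 human tumour cell lines covering lung, colon, melanoma, renal, ovarian, breast and leukaemia. At least five concentrations were run in 10-fold dilutions starting from 10^-4 M. Exposure was continuous for 48 h. Growth or viability was estimated by sulforhodamine B protein staining, and GI50 values were reported.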
# 786-0 = assay: Cytotoxicity against human 786-0 cells after 48 hrs by SRB assay; format: functional; conditions: 786-0, 48 h
# TK-10 = assay: Cytotoxicity against human TK-10 cells after 48 hrs by SRB assay; format: functional; conditions: TK-10, 48 h; in short: as §1
# HL-60 = assay: Cytotoxicity against human HL-60 cells after 48 hrs by SRB assay; format: functional; conditions: HL-60, 48 h
# SF-268 = assay: Cytotoxicity against human SF-268 cells after 48 hrs by SRB assay; format: functional; conditions: SF-268, 48 h
# SK-MEL-5 = assay: Cytotoxicity against human SK-MEL-5 cells after 48 hrs by SRB assay; format: functional; conditions: SK-MEL-5, 48 h
# BT-549 = assay: Cytotoxicity against human BT-549 cells after 48 hrs by SRB assay; format: functional; conditions: BT-549, 48 h
# [2] = Cytotoxicity against human SK MEL28 cells after 48 hrs by SRB assay; format: functional; conditions: SK-MEL-28, 48 h
# SNB-19 = assay: Cytotoxicity against human SNB-19 cells after 48 hrs by SRB assay; format: functional; conditions: SNB-19, 48 h
# MCF7 = assay: Cytotoxicity against human MCF7 cells after 48 hrs by SRB assay; format: functional; conditions: MCF7, 48 h
# [3] = Cytotoxicity against human Raji cells assessed as cell viability at 100 molar ratio; format: cell-based; conditions: read-out: Activity
# In short: (§2)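 Raji cells were treated with 32 pmol TPA to induce EBV early antigen activation. The test agent was added at 10, 100, 500 or 1000 mol ratio relative to TPA, and Raji cell viability was measured alongside EA activation.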
# [4] = Cytotoxicity against human Raji cells assessed as cell viability at 500 molar ratio; format: cell-based; conditions: read-out: Activity; in short: as §2
# MDA-MB-435 = assay: Cytotoxicity against human MDA-MB-435 cells after 48 hrs by SRB assay; format: functional; conditions: MDA-MB-435, 48 h
# OVCAR-8 = assay: Cytotoxicity against human OVCAR8 cells after 48 hrs by SRB assay; format: functional; conditions: OVCAR-8, 48 h
# SF-295 = assay: Cytotoxicity against human SF-295 cells after 48 hrs by SRB assay; format: functional; conditions: SF-295, 48 h
# RXF 393 = assay: Cytotoxicity against human […] cells after 48 hrs by SRB assay; format: functional; conditions: RXF 393, 48 h
# HOP-92 = assay: Cytotoxicity against human HOP-92 cells after 48 hrs by SRB assay; format: functional; conditions: HOP-92, 48 h
# OVCAR-3 = assay: Cytotoxicity against human OVCAR-3 cells after 48 hrs by SRB assay; format: functional; conditions: OVCAR-3, 48 h
# [5] = Inhibition of TPA-induced EBV-early antigen activation in human Raji cells relative to TPA; format: cell-based, human gammaherpesvirus 4
# NCI/ADR-RES = assay: Cytotoxicity against human NCI/ADR-RES cells after 48 hrs by SRB assay; format: functional
# Mus musculus = assay: Antiinflammatory activity against TPA-induced ear edema in mouse; format: functional
# In short: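 Specific-pathogen-free female ICR mice were housed five per cage at 24 ± 2 °C. Inflammation was induced on the ear with TPA at 1 µg/ear, and the test agent was applied per ear. Ear edema inhibition was expressed as ID50 in mg per ear.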
# HCT-15 = assay: Cytotoxicity against human HCT-15 cells after 48 hrs by SRB assay; format: functional; conditions: HCT-15, 48 h
# T47D = assay: Cytotoxicity against human T47D cells after 48 hrs by SRB assay; format: functional; in short: as §1
# HT-29 = assay: Cytotoxicity against human HT-29 cells after 48 hrs by SRB assay; format: functional; conditions: HT-29, 48 h
# Raji [6] = assay: Inhibition of TPA-induced EBV-early antigen activation in human Raji cells at 100 molar ratio relative to TPA; format: cell-based; parameters: scale not given: the % may be the effect or the level left; conditions: human gammaherpesvirus 4
# CAKI-1 = assay: Cytotoxicity against human Caki-1 cells after 48 hrs by SRB assay; format: functional; conditions: CAKI-1, 48 h
# [7] = Cytotoxicity against human Raji cells assessed as cell viability at 10 molar ratio; format: cell-based; conditions: read-out: Activity; in short: as §2
# UACC-62 = assay: Cytotoxicity against human UACC-62 cells after 48 hrs by SRB assay; format: functional; conditions: UACC-62, 48 h; in short: as §1
# NCI-H460 = assay: Cytotoxicity against human NCI-H460 cells after 48 hrs by SRB assay; format: functional; conditions: NCI-H460, 48 h
# IGROV-1 = assay: Cytotoxicity against human IGROV1 cells after 48 hrs by SRB assay; format: functional; conditions: IGROV-1, 48 h
# UO-31 = assay: Cytotoxicity against human UO-31 cells after 48 hrs by SRB assay; format: functional; conditions: UO-31, 48 h; in short: as §1
# HCC 2998 = assay: Cytotoxicity against human HCC2998 cells after 48 hrs by SRB assay; format: functional; conditions: HCC 2998, 48 h
# A549 = assay: Cytotoxicity against human A549 cells after 48 hrs by SRB assay; format: functional; conditions: A549, 48 h
# HOP-62 = assay: Cytotoxicity against human HOP-62 cells after 48 hrs by SRB assay; format: functional; conditions: HOP-62, 48 h
# MOLT-4 = assay: Cytotoxicity against human MOLT-4 cells after 48 hrs by SRB assay; format: functional; conditions: MOLT-4, 48 h
# NCI-H226 = assay: Cytotoxicity against human NCI-H226 cells after 48 hrs by SRB assay; format: functional; conditions: NCI-H226, 48 h
# LOX IMVI = assay: Cytotoxicity against human LOX IMVI cells after 48 hrs by SRB assay; format: functional
# EKVX = assay: Cytotoxicity against human EKVX cells after 48 hrs by SRB assay; format: functional
# MDA-MB-231 = assay: Cytotoxicity against human MDA-MB-231 cells after 48 hrs by SRB assay; format: functional; conditions: MDA-MB-231, 48 h
# NCI-H23 = assay: Cytotoxicity against human NCI-H23 cells after 48 hrs by SRB assay; format: functional; conditions: NCI-H23, 48 h
# [8] = Cytotoxicity against human Hs 578T cells after 48 hrs by SRB assay; format: functional
# COLO 205 = assay: Cytotoxicity against human COLO205 cells after 48 hrs by SRB assay; format: functional; conditions: COLO 205, 48 h
# NCI-H322M = assay: Cytotoxicity against human NCI-H322M cells after 48 hrs by SRB assay; format: functional
# SW-620 = assay: Cytotoxicity against human SW620 cells after 48 hrs by SRB assay; format: functional; conditions: SW-620, 48 h
# NCI-H522 = assay: Cytotoxicity against human NCI-H522 cells after 48 hrs by SRB assay; format: functional; conditions: NCI-H522, 48 h
# KM12 = assay: Cytotoxicity against human KM12 cells after 48 hrs by SRB assay; format: functional; conditions: KM12, 48 h
# SK-MEL-2 = assay: Cytotoxicity against human SK-MEL-2 cells after 48 hrs by SRB assay; format: functional; conditions: SK-MEL-2, 48 h
# OVCAR-5 = assay: Cytotoxicity against human OVCAR5 cells after 48 hrs by SRB assay; format: functional; conditions: OVCAR-5, 48 h
# Raji [9] = assay: Inhibition of TPA-induced EBV-early antigen activation in human Raji cells at 500 molar ratio relative to TPA; format: cell-based; parameters: scale not given: the % may be the effect or the level left; conditions: human gammaherpesvirus 4
# Malme-3M = assay: Cytotoxicity against human MALME-3M cells after 48 hrs by SRB assay; format: functional
# [10] = Cytotoxicity against human HCT 116 cells after 48 hrs by SRB assay; format: functional; conditions: HCT-116, 48 h
# [11] = Cytotoxicity against human Raji cells assessed as cell viability at 1000 molar ratio; format: cell-based; conditions: read-out: Activity; in short: as §2
# Raji [12] = assay: Inhibition of TPA-induced EBV-early antigen activation in human Raji cells at 10 molar ratio relative to TPA; format: cell-based; parameters: scale not given: the % may be the effect or the level left; conditions: human gammaherpesvirus 4
# SN12C = assay: Cytotoxicity against human SN12C cells after 48 hrs by SRB assay; format: functional
# K562 = assay: Cytotoxicity against human K-562 cells after 48 hrs by SRB assay; format: functional; conditions: K562, 48 h
# ACHN = assay: Cytotoxicity against human ACHN cells after 48 hrs by SRB assay; format: functional
# PC-3 = assay: Cytotoxicity against human PC-3 cells after 48 hrs by SRB assay; format: functional; conditions: PC-3, 48 h
smiles,measurement,setting,value
CCCCOC(=O)[C@H]1O[C@@H](O[C@H]2CC[C@]3(C)[C@H]4CC=C5[C@@H]6CC(C)(C)CC[C@]6(C(=O)O)CC[C@@]5(C)[C@]4(C)CC[C@H]3C2(C)C)[C@H](O[C@@H]2O[C@H](CO)[C@@H](O)[C@H](O)[C@H]2O)[C@@H](O[C@@H]2O[C@H](CO)[C@H](O)[C@H](O)[C@H]2O)[C@@H]1O,Activity,Raji [1],11%
same,GI50,UACC-257,26.2 µM
same,GI50,786-0,26.2 µM
same,GI50,TK-10,33.3 µM
same,GI50,HL-60,22.3 µM
same,GI50,SF-268,27.7 µM
same,GI50,SK-MEL-5,33.1 µM
same,GI50,BT-549,21.5 µM
same,GI50,[2],26.7 µM
same,GI50,SNB-19,22.5 µM
same,GI50,MCF7,38.4 µM
same,viability at 100 molar ratio,[3],> 80%
same,viability at 500 molar ratio,[4],> 80%
same,GI50,MDA-MB-435,30.6 µM
same,GI50,OVCAR-8,66.8 µM
same,GI50,SF-295,26 µM
same,GI50,RXF 393,58.5 µM
same,GI50,HOP-92,33.2 µM
same,GI50,OVCAR-3,> 100 µM
same,IC50,[5],473 molar ratio
same,GI50,NCI/ADR-RES,74 µM
same,ID50,Mus musculus,0.06 mg
same,GI50,HCT-15,20.9 µM
same,GI50,T47D,48 µM
same,GI50,HT-29,34.2 µM
same,Activity,Raji [6],71%
same,GI50,CAKI-1,33.4 µM
same,viability at 10 molar ratio,[7],> 80%
same,GI50,UACC-62,20.9 µM
same,GI50,NCI-H460,33.3 µM
same,GI50,IGROV-1,> 100 µM
same,GI50,UO-31,49.2 µM
same,GI50,HCC 2998,21.8 µM
same,GI50,A549,34.1 µM
same,GI50,HOP-62,19.4 µM
same,GI50,MOLT-4,7.77 µM
same,GI50,NCI-H226,29.2 µM
same,GI50,LOX IMVI,18 µM
same,GI50,EKVX,24.4 µM
same,GI50,MDA-MB-231,14.5 µM
same,GI50,NCI-H23,22.8 µM
same,GI50,[8],38 µM
same,GI50,COLO 205,20.1 µM
same,GI50,NCI-H322M,19 µM
same,GI50,SW-620,36.6 µM
same,GI50,NCI-H522,43.9 µM
same,GI50,KM12,30.8 µM
same,GI50,SK-MEL-2,40.9 µM
same,GI50,OVCAR-5,28.8 µM
same,Activity,Raji [9],49.3%
same,GI50,Malme-3M,17.8 µM
same,GI50,[10],20.6 µM
same,viability at 1000 molar ratio,[11],70%
same,Activity,Raji [12],100%
same,GI50,SN12C,21.8 µM
same,GI50,K562,23.2 µM
same,GI50,ACHN,20.6 µM
same,GI50,PC-3,34.7 µM
